GPR7 antag – human neuropeptides B/W receptor 1 antagonism. P48145. GPR7-expressing cells, fluorescence antagonist assay. inhibition, % at 4.4 µM. actives 1.1% (n = 290,000). AID 1861; in the data active = inhibition above about 16%, passing the limit was not always enough;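 also: cells stimulated with the agonist NPW; 0% = agonist with vehicle and 100% = vehicle without agonist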
OX1R antag-1 – blocks the human orexin 1 receptor; CHO/OX1R cells, Fluo-8 calcium fluorescence, orexin A; actives 0.43% (n = 330,000); inhibition, % at 5 µM; AID 434989; O43613;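 active = inhibition above its plate's threshold, mean inhibition of all tested compounds on the plate plus 3 SD, cut at about 37% in these data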;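 also: 0% = orexin A challenge wells and 100% = SB-334867-A antagonist wells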
Target sequence (O43613 whole entry, looked up): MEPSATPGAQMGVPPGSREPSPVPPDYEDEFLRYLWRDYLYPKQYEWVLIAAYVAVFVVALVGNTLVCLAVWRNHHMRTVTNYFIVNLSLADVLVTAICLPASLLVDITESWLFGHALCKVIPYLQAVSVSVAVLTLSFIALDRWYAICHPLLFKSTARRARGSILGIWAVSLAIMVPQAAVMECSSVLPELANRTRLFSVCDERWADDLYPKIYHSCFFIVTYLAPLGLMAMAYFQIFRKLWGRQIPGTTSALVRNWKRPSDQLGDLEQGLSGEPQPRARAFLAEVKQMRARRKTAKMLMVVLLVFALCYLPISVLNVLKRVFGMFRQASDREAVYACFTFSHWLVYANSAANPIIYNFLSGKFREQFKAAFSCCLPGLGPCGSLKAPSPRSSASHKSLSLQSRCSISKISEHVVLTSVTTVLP
OX1R antag-2 – blocks the human orexin 1 receptor | OX1R-expressing cells, FRET antagonist read-out | O43613 | inhibition, % at 6.6 µM | AID 485270 | actives 1.8% (n = 330,000); in the data active = inhibition mostly above about 38%, no sharp cut-off; inactive = mostly below about 40%;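 also: 0% = agonist challenge alone and 100% = reference antagonist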
GalR3 antagonist – antagonists of human GalR3 | O60755 | HEK293 GalR3-CNG cAMP membrane potential fluorescence; galR3 body fused to GalR1 C-terminus | inhibition, % at 3 µM | actives 0.44% (n = 360,000) | AID 651719;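 active = inhibition above the screen-wide average plus 3 SD, cut at about 13% in these data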;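 also: forskolin and galanin both at EC90 stimulate the cells; cAMP rise reported by CNG channel membrane potential dye signal; 0% = forskolin plus galanin with DMSO and 100% = forskolin alone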
Target sequence (O60755 1-299 limits assumed): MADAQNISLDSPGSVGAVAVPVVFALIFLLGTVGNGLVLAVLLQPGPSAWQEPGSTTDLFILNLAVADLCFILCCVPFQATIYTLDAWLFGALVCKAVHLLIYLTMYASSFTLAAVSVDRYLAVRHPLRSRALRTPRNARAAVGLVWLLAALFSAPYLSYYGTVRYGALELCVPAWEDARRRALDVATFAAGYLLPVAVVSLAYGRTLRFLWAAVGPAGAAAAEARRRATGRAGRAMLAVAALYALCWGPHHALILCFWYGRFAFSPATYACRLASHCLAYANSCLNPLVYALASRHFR
CHO parental Ca – counter-screen for OX1R antagonists: effect in parental CHO cells | parental CHO-K1, ATP-induced calcium, Fluo-8 fluorescence | AID 463079 | inhibition, % at 5.6 µM | actives 0.63% (n = 330,000);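 active = inhibition above that plate's mean sample inhibition plus 3 SD, cut at about 26% in these data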;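 also: 0% = ATP-challenged DMSO wells and 100% = DMSO wells without ATP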
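test system = CHO parental line | reagent = ATP stimulus | measured by = intracellular calcium via Fluo-8 no-wash fluorescent dye | control set = ATP and no-ATP DMSO wells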
Starred values were filed as active, the others as inactive; x = not tested or not shown. An excerpt weighted towards active compounds, which were near 3.1% of everything screened.

SMILES | GPR7 antag | OX1R antag-1 | OX1R antag-2 | GalR3 antagonist | CHO parental Ca
CN1/C(=C\P(=O)(N(C)C)N(C)C)C(C)(C)c2ccccc21 | 13.6 | 77.3* | 25.1 | -4.8 | 44.6*
CCOC(=O)c1nn(-c2cccc(OC)c2)c2nc(Nc3ccccc3)cc(=O)n12 | -5.7 | -5.2 | 14.0 | 1.6 | 93.5*
CCOC(=O)CC1C(=O)NCCN1c1nc2ccc(C)cn2c(=O)c1/C=C1\SC(=S)N(CC(C)C)C1=O (stereo not given) | 7.5 | 49.4* | 16.8 | x | 27.1*
ClC(Cl)(c1nnnn1-c1ccccc1)c1nnnn1-c1ccccc1 | 0.7 | 63.3* | 20.8 | -10.5 | 92.7*
CCOC(=O)c1c(-c2ccc(OC)cc2)csc1NC(=O)CNCc1ccco1 | -10.1 | -8.1 | 46.3* | x | -19.9
CN(CCO)c1cc(N2CCCCC2)c2nonc2c1[N+](=O)[O-] | -9.2 | -5.4 | 46.9 | 7.3 | -6.9
CCCCOc1ccc(S(=O)(=O)Nc2cccnc2)cc1 | -15.2 | 7.0 | 15.3 | -13.6 | 38.9*
COC(=O)C1=C(C)NC(=S)NC1c1cccc(OC)c1 (stereo not given) | x | x | x | -3.9 | x
CN1C(=O)[C@@]2(O[C@H]3C=CC=CN3C3=C2C(=O)CCC3)c2cccc(Br)c21 | x | x | x | -2.0 | x
S=c1nc2ccccc2c2nc(-c3ccccc3Cl)[nH]n12 | 27.9 | -5.8 | 56.6* | -3.6 | -7.4
Cc1ccccc1Nc1nn2c(=O)c3ccccc3nc2s1 | -4.9 | -28.5 | 31.1 | -5.1 | -18.3
Cc1ccc([N+](=O)[O-])c(OCCN2CCC(Cc3ccccc3)CC2)c1 | 5.6 | -27.0 | 10.0 | -9.7 | -14.6
CCc1c(C)nc2ncnn2c1Nc1ccc(C)cc1 | -9.1 | -17.1 | 16.0 | -3.4 | -7.9
COc1cc([N+](=O)[O-])cc(/C=C2/SC(=S)N(Cc3ccccc3)C2=O)c1O | 5.5 | 67.6* | 10.5 | -9.4 | 49.3*
C=CCN1C=CC(=C/C=C(/C#N)C(=O)OCC)C=C1 | -2.0 | 19.2 | 60.5* | -4.7 | 10.5
CCOC(=O)C1=C(C)Nc2ccccc2N=C1NC(=O)c1oc2ccccc2c1COC | x | -13.5 | 30.4* | -8.0 | -6.2
COc1ccc(NC(=O)CN(C)C(=O)c2ccccc2Sc2ncnc3sc(C)c(C)c23)cc1 | x | -23.3 | 18.5 | -2.9 | -34.6
Cc1ccccc1CN(C)C(=O)COC(=O)c1ccc2[nH]c(C)c(C)c2c1 | x | 30.5 | 52.9* | -5.9 | -15.9
CC(CC(=O)N1CCN(c2ccccc2)CC1)S(=O)(=O)c1ccc2c(c1)NC(=O)CO2 (stereo not given) | -0.9 | 1.6 | 7.4 | 1.4 | 0.4
O=[N+]([O-])c1ccc(NN=C2CC3CCC2C3)c([N+](=O)[O-])c1 (stereo not given) | x | x | x | -5.5 | x
CC(C)C[C@H](NC(=O)Nc1ccc2c(c1)OCCO2)C(=O)O | -13.2 | -12.2 | 22.3 | -2.6 | 1.8
CN(C(=O)CSc1nnc(-c2cccs2)n1C1CC1)C1CCS(=O)(=O)C1 (stereo not given) | x | x | x | -0.9 | x
O=S1(=O)CC(N2CCCC2)CN1Cc1cn(Cc2ccc(C(F)(F)F)cc2)nn1 (stereo not given) | x | x | x | -1.3 | x
CCOC(=O)CSC1=NC(=O)/C(=C\c2ccc(Cl)cc2)S1 | -8.8 | 5.1 | 72.2* | -0.4 | -4.8
O=c1cc(-c2ccsc2)oc2ccccc12 | x | -27.6 | 12.4 | -5.2 | 10.3
SMILES | GPR7 antag | OX1R antag-1 | OX1R antag-2 | GalR3 antagonist | CHO parental Ca
Cc1ccccc1N=Nc1ccc(O)c2ncccc12 | -1.7 | 25.6 | 13.3 | -4.8 | 43.6
NC(=O)C1CCN(C(=O)COc2ccc(Nc3ccccc3)cc2)CC1 | -1.9 | 2.4 | 51.6* | -4.6 | 2.6
CN(Cc1cccnc1)C(=O)CNC(=O)COc1ccccc1 | 7.3 | -17.1 | 11.9 | -5.5 | -5.8
NC(=O)c1ncn([C@@H]2O[C@H](C(=O)N3CCCN(Cc4ccccc4F)CC3)[C@@H](O)[C@H]2O)n1 | x | x | x | -3.4 | x
Cc1ccccc1CN1CCN(CC(=O)NC(C)c2ccccc2)CC1 (stereo not given) | -6.5 | -13.2 | 12.9 | 5.1 | -13.1
CC(=O)Oc1ccccc1C(=O)C=Cc1cccc([N+](=O)[O-])c1 | x | x | x | 27.6* | x
Cc1c(NC(=O)Cn2[nH]c(=O)c3ccccc3c2=O)c(=O)n(-c2ccccc2)n1C | -1.2 | -7.4 | 6.5 | 4.8 | 4.3
Cc1cc(C(=O)CSc2nc3ccccc3o2)c(C)n1CC1CCCO1 (stereo not given) | -13.8 | 39.3* | 64.3 | -3.5 | 32.0
O=C(Nc1nc2ccccc2s1)c1cc(-c2ccccc2)nn1-c1ccccc1 | -7.3 | 15.4 | 29.7 | -6.3 | 41.7*
CC(C)NC(=O)OC[C@H]1O[C@H](C#Cc2ccc(C(C)(C)C)cc2)C=C[C@H]1O | x | x | x | -5.8 | x
COc1ccc(-c2cc3c(=O)n(CC(=O)NCCCN4CCC(Cc5ccccc5)CC4)ncn3n2)cc1 | 23.3 | 14.9 | 17.9 | -4.2 | 39.6*
Cc1csc(NC(=O)C2CCN(S(=O)(=O)c3ccccc3F)CC2)n1 | -4.6 | -22.1 | 14.0 | -1.4 | 5.3
O=C(NCc1ccccc1)[C@@H]1CCCN1C(=O)[C@H]1CCCN1C(=O)c1cccc2ccccc12 | x | x | x | -5.0 | x
CCOc1ccccc1C(=O)Nc1cc(C(=O)NCC(C)C)ccc1Cl | -8.6 | -15.9 | 48.1* | x | -1.8
CC(=O)c1c(-c2ccccc2)c2cc(Cl)ccc2[nH]c1=O | -3.9 | 2.2 | 66.7* | -4.2 | -18.8
CC(=O)c1sc2nc(C)c3c(c2c1N)CCCC3 | -12.5 | -32.4 | 50.2* | 0.9 | -17.7
COc1cc(NC(=O)[C@@H]2CCCN(S(=O)(=O)c3cccc4cccnc34)C2)cc(OC)c1OC | x | -27.2 | 34.8 | -3.0 | -21.5
CCCCCCn1cc(CN2CC(N3CCCCC3)CS2(=O)=O)nn1 (stereo not given) | x | x | x | -2.1 | x
O=C(NCC1CCCN1S(=O)(=O)c1cccs1)c1cccc([N+](=O)[O-])c1 (stereo not given) | x | -8.7 | 55.2* | -2.1 | -11.1
Cc1ccc(-c2c(=O)n(OCc3ccccn3)c3ccccc3[n+]2[O-])cc1 | -10.3 | x | x | x | x
CC1=NN(c2ccccc2)C(=O)/C1=C\c1ccc(Oc2ccc([N+](=O)[O-])cc2[N+](=O)[O-])cc1 | 15.0 | 13.3 | 50.4* | 3.1 | 0.9
Cc1ccc(NC(=O)C2CCCN(S(=O)(=O)c3cccc4cccnc34)C2)cc1 (stereo not given) | 6.5 | -39.0 | 23.3 | 2.3 | -30.3
O=C(CSCC(=O)Nc1ccc2ccccc2c1)NCc1ccccc1 | -7.8 | -17.6 | 16.9 | -2.8 | -7.1
CCCC(=O)Nc1ccc(C(=O)Nc2cc(C(F)(F)F)ccc2Cl)cc1 | -3.4 | -4.8 | 31.4 | -4.4 | 68.9*
CCC(C)/C(C)=N/Nc1ccc(S(N)(=O)=O)cc1[N+](=O)[O-] (stereo not given) | -17.6 | -19.4 | 76.3* | 0.8 | 21.5
CCOc1ccc(CCNC(=O)COC(=O)COc2ccc(Br)cc2)cc1OCC | -23.8 | -35.9 | 26.7 | -0.8 | -22.7
O=S1(=O)CCN(c2ccccc2CC(c2c[nH]c3ccccc23)c2c[nH]c3ccccc23)CC1 | x | x | x | -6.1 | x
